In the library only some 2.5% were active in any assay of this set; here they are far more common.
SENP1 FRET inh: blocks the human SENP1 SUMO protease catalytic domain; AID 624204; actives 0.21% (n = 360,000); Q9P0U3; recombinant SENP1 catalytic domain, CyPet-SUMO1-YPet FRET cleavage; inhibition, % at 10 µM;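 active = inhibition at least 30% at 10 µM, raw YFP signal under a set limit, fluorescence ratio 0.5 to 1.5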;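 note: 0% = enzyme with DMSO and 100% = no enzyme wells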
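Assay system: hSENP1 catalytic domain, recombinant. Amount: SENP1 enzyme, 20 pM final. Schedule: 50 min reaction, RT, dark. Technique: FRET, CFP and YFP emission. Control set: no-enzyme wells low, DMSO-plus-enzyme wells high control.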
SENP7 block: SENP7 protease inhibition. Q9BQF6. recombinant SENP7, Z-RLRGG-aminoluciferin luminescence, 40 min. inhibition, % at 5 µM. actives 1.5% (n = 330,000). AID 434973;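 active = inhibition above about 50% at the single test dose, limit read from the data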;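 note: plate controls were DMSO with enzyme for no effect and no enzyme buffer wells for full effect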
Target sequence (Q9BQF6 706-1050 limits assumed): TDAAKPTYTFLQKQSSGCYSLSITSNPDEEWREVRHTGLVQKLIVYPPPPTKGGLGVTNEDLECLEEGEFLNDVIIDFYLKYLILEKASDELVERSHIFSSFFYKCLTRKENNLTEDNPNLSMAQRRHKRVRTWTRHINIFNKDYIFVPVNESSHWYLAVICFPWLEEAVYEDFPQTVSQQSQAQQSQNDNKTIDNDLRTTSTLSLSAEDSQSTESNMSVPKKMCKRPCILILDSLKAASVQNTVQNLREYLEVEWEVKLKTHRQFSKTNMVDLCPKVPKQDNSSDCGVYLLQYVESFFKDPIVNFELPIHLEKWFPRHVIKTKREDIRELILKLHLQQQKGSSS
SENP8 block-1: SENP8 protease inhibition | Q96LD8 | purified SENP8, Z-RLRGG-aminoluciferin cleavage, luminescence | inhibition, % at 10 µM | actives 1.2% (n = 330,000) | AID 2540; in the data active = inhibition above about 50%
Target sequence (Q96LD8 whole entry, looked up): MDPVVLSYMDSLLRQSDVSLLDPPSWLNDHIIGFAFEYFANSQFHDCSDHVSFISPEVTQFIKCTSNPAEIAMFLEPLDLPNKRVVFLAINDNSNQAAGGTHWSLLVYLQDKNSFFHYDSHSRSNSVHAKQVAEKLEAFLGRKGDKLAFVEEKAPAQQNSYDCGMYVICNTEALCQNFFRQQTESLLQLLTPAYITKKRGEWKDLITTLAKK
SENP6 block: inhibitors of human SENP6 protease; AID 2599; Q9GZR1; Recombinant SENP6 catalytic domain, aminoluciferin luminescence; inhibition, % at 10 µM; actives 1.8% (n = 330,000);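 active = inhibition above about 50% at the single tested dose, limit read from the data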;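 note: plate controls were DMSO wells with enzyme for no effect and DMSO wells lacking enzyme for full effect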
SENP8 block-2: blocks human SENP8 cleavage of Nedd8 substrate; actives 0.64% (n = 360,000); inhibition, % at 20 µM; Q96LD8; AID 602440; recombinant SENP8, Nedd8 substrate fluorescence; in the data active = inhibition mostly above about 40%, no sharp cut-off; inactive = mostly below about 27%
SENP8 conf: confirmation of human SENP8 protease inhibitors; Recombinant SENP8, Z-RLRGG-aminoluciferin luminescence, 60 min; AID 488912; inhibition, % at 12.5 µM; actives 40% (n = 6,200); shares compounds with SENP7 block;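 active = mean inhibition across replicates above about 50%, limit read from the data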
SENP6 conf: human SENP6 inhibition, confirmed. AID 488915. actives 58% (n = 6,200). inhibition, % at 12.5 µM. shares compounds with SENP7 block. recombinant SENP6, Z-RLRGG-aminoluciferin luminescence
SENP7 conf: confirmation of human SENP7 protease inhibitors. shares compounds with SENP7 block. recombinant SENP7, Z-RLRGG-aminoluciferin luminescence, 40 min. inhibition, % at 12.5 µM. actives 69% (n = 6,200). AID 488917
Casp3 select: selectivity test for SENP inhibitors: human caspase-3 inhibition; shares compounds with SENP7 block; purified caspase-3, Z-DEVD-aminoluciferin luminescence, 60 min; inhibition, % at 12.5 µM; actives 60% (n = 6,200);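 active = mean inhibition above about 50%, limit read from the data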;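 note: plate controls were enzyme with DMSO for no effect and wells without caspase-3 for full effect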
SENP luc ctr: counter-screen for SENP inhibitors: luminescence interference; shares compounds with SENP7 block; Pre-incubated SENP8/Z-RLRGG-aminoluciferin, luciferase luminescence interference; inhibition, % at 12.5 µM; actives 39% (n = 6,200);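 active = mean inhibition above about 50% when retested at one dose, limit read from the data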;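 note: plate controls were DMSO wells with completed reaction for no effect and substrate without enzyme for full effect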
Active calls of the source: *; · = not tested or not shown.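 Rule for the calls, unless noted: active = mean inhibition above about 50% in the one-dose retest (limit read from the data); inactive = the rest.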

SMILES	SENP1 FRET inh	SENP7 block	SENP8 block-1	SENP6 block	SENP8 block-2	SENP8 conf	SENP6 conf	SENP7 conf	Casp3 select	SENP luc ctr
c1ccc(CSc2ccc(-c3ccco3)nn2)cc1	4.8	18.3	19.4	60.4*	-3.1	20.8	53.9*	78.6*	52.4*	10.5
CCOC(=O)N1CCN(C(=O)COC(=O)CNC(=O)c2ccc(OCC)c(OCC)c2)CC1	2.1	3.3	6.2	-10.6	3.4	·	·	·	·	·
Cc1ccc(C(=O)Nc2ccc3c(c2)OCCO3)c(C)c1	0.7	89.1*	81.5*	90.9*	-0.8	88.3*	88.0*	97.4*	92.8*	87.4*
COC(=O)c1ccc(COn2nnc3ccccc32)cc1	-2.0	51.6*	36.6	56.1*	13.1	33.8	31.9	76.4*	69.5*	34.4
c1ccc(SC23CCCCN(CCC2)C32OCCO2)cc1 (stereo not drawn)	0.7	·	·	·	9.2	·	·	·	·	·
O=C(c1ccc(Br)o1)N1CCc2ccccc21	·	95.1*	92.9*	94.3*	·	·	·	·	·	·
O=C(Nc1nnc(C(F)(F)F)s1)c1cccnc1	7.2	48.5	19.9	55.4*	-3.7	54.3*	53.8*	87.9*	84.6*	66.0*
COc1ccccc1N1C(=O)CC(Sc2ccccc2N)C1=O (stereo not drawn)	1.8	0.8	7.1	-2.2	9.3	·	·	·	·	·
COc1ccccc1OCCCOc1ccc(/C=C2\SC(=O)NC2=O)cc1OC	-25.2	-7.0	41.3	60.8*	-80.1	38.5	48.4	47.5	15.2	29.7
Fc1ccccc1SCc1nnc(-c2ccccc2Br)o1	-1.8	42.9	53.2*	14.1	0.9	66.4*	66.6*	85.7*	49.3	29.7
CC1(C)CC(=O)C=C(NC2CCCC(O)C2)C1 (stereo not drawn)	1.5	0.5	2.8	-2.7	17.5	·	·	·	·	·
Cc1cccc(OCc2nn[nH]n2)c1C	-0.5	4.2	-0.6	-16.2	14.2	·	·	·	·	·
CCCCN1CC(C)(C)[C@H](CC(=O)NC)C1=O	0.8	·	·	·	4.1	·	·	·	·	·
CC1=N/C(=C\c2ccc([N+](=O)[O-])cc2)C(=O)N1c1ccc(F)cc1F	0.1	-5.6	-18.1	1.7	-9.5	·	·	·	·	·
Cc1cccc(CNC(=O)c2cc(S(=O)(=O)N3CCOCC3)cn2C)c1	-0.1	6.0	-4.3	-6.1	15.9	·	·	·	·	·
c1ccc(-c2cc(-c3ccccc3)on2)cc1	0.5	97.6*	87.4*	-9.6	32.3	5.1	84.9*	48.2	56.5*	45.3
COc1ccc(C(=O)Nc2nnc(C(F)(F)F)s2)cc1	1.6	18.9	16.0	61.4*	-31.5	32.7	31.0	64.2*	64.1*	27.0
COc1ccc(CNC(=O)CCC(=O)N2CCN(S(=O)(=O)c3cc([N+](=O)[O-])ccc3C)CC2)cc1	3.2	0.8	9.7	-1.1	7.0	·	·	·	·	·
CC1(C(=O)NS(=O)(=O)c2ccccc2Cl)CCN1C(=O)CC1CCCC1 (stereo not drawn)	-0.8	·	·	·	14.0	·	·	·	·	·
O=C1OC(c2ccccc2)=C/C1=C/c1cccs1	-21.4	57.1*	38.1	59.3*	11.2	24.0	36.8	46.5	35.2	20.5
CN(C)c1ccc(C(=O)/C=C/c2ccccc2)cc1	19.6	78.9*	63.1*	84.1*	8.7	26.7	17.3	56.5*	29.7	45.4
CCc1nc2cc(NC(=O)C3(C)CCCN(C(C)=O)C3)ccc2o1 (stereo not drawn)	0.5	·	·	·	1.1	·	·	·	·	·
COc1ccc(F)cc1C(=O)C1CCCN(Cc2ccc(Sc3nncn3C)o2)C1 (stereo not drawn)	-1.7	-0.8	-5.4	-4.5	-12.8	·	·	·	·	·
COc1ccc(C(CNc2ccc(S(C)(=O)=O)cc2[N+](=O)[O-])N(C)C)cc1OC (stereo not drawn)	1.0	5.3	5.2	-0.1	10.9	·	·	·	·	·
COc1ccc(/C=C2/SC(=S)N(n3c(C)ccc3C)C2=O)cc1	-3.8	-7.8	4.3	1.4	30.9	·	·	·	·	·
SMILES	SENP1 FRET inh	SENP7 block	SENP8 block-1	SENP6 block	SENP8 block-2	SENP8 conf	SENP6 conf	SENP7 conf	Casp3 select	SENP luc ctr
O=C(NCCOC(=O)Nc1cccc2ccccc12)OCc1ccccc1	-0.7	·	·	·	-8.9	·	·	·	·	·
CN1CCN(c2ccc(Cl)cc2NC(=O)CCN2C(=O)c3ccccc3C2=O)CC1	-14.3	-2.6	-3.5	6.4	1.0	·	·	·	·	·
CO[C@H]1CN(C)C(=O)c2ccc(NC(=O)NC(C)C)cc2OC[C@H](C)NC[C@H]1C	1.9	·	·	·	8.5	·	·	·	·	·
COc1cc(/C=C2\NC(=S)NC2=O)ccc1OCc1cccc(C(=O)O)c1	-4.0	-3.9	-11.8	27.9	-82.5	·	·	·	·	·
CC(C)[C@H](NS(=O)(=O)c1ccccc1)C(=O)OCC(=O)NC(=O)c1cccn1C	-1.9	11.3	27.2	60.0*	2.9	47.0	38.4	68.0*	61.0*	8.7
CCOC(=O)C(/C(N)=N/C(=O)Nc1ccccc1)=C(\C)O	3.9	1.1	44.1	64.0*	11.0	16.5	56.9*	88.1*	80.5*	7.9
O=C(Nc1nc2ccc(Cl)cc2s1)c1ccc(Br)o1	-7.1	58.5*	29.9	53.2*	-273.5	10.3	17.7	7.3	16.1	6.3
COCCCNC(=O)C[C@H]1C[C@H](C(=O)N(C(C)C)C(C)C)[C@@]2(C)c3[nH]c4cc(-c5ccco5)ccc4c3CCN2C1=O	-27.7	5.1	·	·	-381.4	·	·	·	·	·
O=C(Nc1nc2ccccc2s1)c1ccc(N2CCCCC2)c([N+](=O)[O-])c1	-1.1	54.5*	35.1	51.5*	38.7	-5.4	4.3	27.4	25.4	1.7
CC1CCC(C(C)C)C(OC(=O)CSc2n[nH]c(=O)[nH]c2=O)C1 (stereo not drawn)	0.8	-4.4	50.8*	-0.3	4.7	-2.8	5.2	9.2	2.6	-9.1
O=C(Nc1ccccc1)c1cc2ccc3ccccc3c2s1	1.3	69.3*	0.2	16.8	-7.0	-6.4	9.2	2.2	34.3	8.4
CC(=O)Nc1ccc(NC(=O)CSc2nnc(NC(=O)c3ccc(Br)o3)s2)cc1	0.4	47.8	69.9*	86.6*	-86.2	17.3	13.7	13.8	48.9	1.8
CNc1cc(-c2ccc(CC#N)cc2)ncn1	1.1	·	·	·	-104.2	·	·	·	·	·

Bioassay records from PubChem.
